Activity calls are given as the source filed them. The calls are words filed in the database; no cut-off is given here.
What was measured:
Rattus norvegicus [1] = species on record: Rattus norvegicus; assay: Compound was tested for Dopa accumulation in limbic system (brain) of reserpinized rat; I = Inactive; assay type: functional, organism-based
Rattus norvegicus [2] = species on record: Rattus norvegicus; assay: Compound was tested for 5-HTP accumulation in limbic system (brain) of reserpinized rat.; assay type: functional
Outline: (§1)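 Male Sprague-Dawley rats (200–300 g), pretreated with reserpine in glacial acetic acid/5.5% glucose. Compounds were given sc in saline at neutral pH. 5-HTP in striatum, limbic system or hemispheres was measured by HPLC with electrochemical detection. Dose-response curves used 4–6 dose levels per substance and region, with 95% confidence limits by modified probit analysis.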

Rattus norvegicus [3] = species on record: Rattus norvegicus; assay: Compound was tested for 5-HTP accumulation in corpus striatum (brain) of reserpinized rat.; assay type: functional; outline: as §1
Rattus norvegicus [4] = species on record: Rattus norvegicus; assay: Compound was tested for Dopa accumulation in corpus striatum(brain) of reserpinized rat; I = Inactive; assay type: functional, organism-based
Rattus norvegicus [5] = species on record: Rattus norvegicus; assay: Compound was tested for 5-HTP accumulation in hemispheres (brain) of reserpinized rat.; assay type: functional; outline: as §1
Rattus norvegicus [6] = species on record: Rattus norvegicus; assay: Compound was tested for Dopa accumulation in hemispheres (brain) of reserpinized rat; I = Inactive; assay type: functional, organism-based
Rattus norvegicus [7] = assay: Compound was tested for Dopa accumulation in limbic system(brain) of reserpinized rat; A partial agonistic response at a dose of 12.5 uM/kg; assay type: functional, organism-based; conditions: filed as partial agonist
Rattus norvegicus [8] = assay: Compound was tested for 5-HTP accumulation in hemispheres (brain) of reserpinized rat; A partial agonistic response at a dose of 50 uM/kg; assay type: functional, organism-based; conditions: filed as partial agonist
Rattus norvegicus [9] = assay: Compound was tested for Dopa accumulation in hemispheres (brain) of reserpinized rat; A partial agonistic response at a dose of 50 uM/kg; assay type: functional, organism-based; conditions: filed as partial agonist
Rattus norvegicus [10] = assay: Compound was tested for Dopa accumulation in corpus striatum(brain) of reserpinized rat; A partial agonistic response at a dose of 25 uM/kg; assay type: functional, organism-based; conditions: filed as partial agonist
Rattus norvegicus [11] = assay: Compound was tested for 5-HTP accumulation in corpus striatum(brain) of reserpinized rat; A partial agonistic response at a dose of 25 uM/kg; assay type: functional, organism-based; conditions: filed as partial agonist
Rattus norvegicus [12] = assay: Compound was tested for 5-HTP accumulation in limbic system(brain) of reserpinized rat; A partial agonistic response at a dose of 12.5 uM/kg; assay type: functional, organism-based; conditions: filed as partial agonist
Rattus norvegicus [13] = species on record: Rattus norvegicus; assay: Compound was tested for 5-HTP accumulation in hemispheres (brain) of reserpinized rat; assay type: functional; outline: as §1
Rattus norvegicus [14] = species on record: Rattus norvegicus; assay: Compound was tested for 5-HTP accumulation in corpus striatum(brain) of reserpinized rat; assay type: functional; outline: as §1
Rattus norvegicus [15] = species on record: Rattus norvegicus; assay: Compound was tested for 5-HTP accumulation in limbic system(brain) of reserpinized rat; assay type: functional; outline: as §1
Rattus norvegicus [16] = species on record: Rattus norvegicus; assay: Compound was tested for Dopa accumulation in limbic system(brain) of reserpinized rat; I = Inactive; assay type: functional, organism-based
Rattus norvegicus [17] = species on record: Rattus norvegicus; assay: Compound was tested for 5-HTP accumulation in limbic system(brain) of reserpinized rat.; assay type: functional; outline: as §1
Rattus norvegicus [18] = species on record: Rattus norvegicus; assay: Compound was tested for 5-HTP accumulation in corpus striatum(brain) of reserpinized rat.; assay type: functional; outline: as §1
Rattus norvegicus [19] = species on record: Rattus norvegicus; assay: Compound was tested for 5-HTP accumulation in hemispheres (brain) of reserpinized rat; I = Inactive; assay type: functional; outline: as §1

**Q.** `CCCN(CCC)[C@@H]1CCc2cccc(O)c2[C@@H]1C` was tested. Which ED50 (Rattus norvegicus [1]) did it give?
**A.** inactive

**Q.** What about the ED50 (Rattus norvegicus [2]) of the same compound?
**A.** 0.09 µmol/kg

**Q.** What about the ED50 (Rattus norvegicus [3]) of the same compound?
**A.** 0.04 µmol/kg

**Q.** And the ED50 (Rattus norvegicus [4])?
**A.** inactive

**Q.** What about the ED50 (Rattus norvegicus [5]) of the same compound?
**A.** 0.09 µmol/kg

**Q.** What about the ED50 (Rattus norvegicus [6]) of the same compound?
**A.** inactive

**Q.** Which results are given for `CCCN1CCCC2c3c(O)cccc3CCC21` (centres undefined)?
**A.** ED50 (Rattus norvegicus [7]): Partial agonist; ED50 (Rattus norvegicus [8]): Partial agonist; ED50 (Rattus norvegicus [9]): Partial agonist; ED50 (Rattus norvegicus [10]): Partial agonist; ED50 (Rattus norvegicus [11]): Partial agonist; ED50 (Rattus norvegicus [12]): Partial agonist

**Q.** Which results are given for `CCCN1CCCC2c3c(O)cccc3CCC21` (stereo in doubt) [listing 1 of 2 here]?
**A.** ED50 (Rattus norvegicus [13]): 3.47 µmol/kg; ED50 (Rattus norvegicus [14]): 3.63 µmol/kg; ED50 (Rattus norvegicus [15]): 2.57 µmol/kg

**Q.** `CCCN1CCCC2c3c(O)cccc3CCC21` (stereo in doubt) [listing 2 of 2 here] was tested. Which ED50 (Rattus norvegicus [16]) did it give?
**A.** inactive

**Q.** What about the ED50 (Rattus norvegicus [4]) of the same compound?
**A.** inactive

**Q.** And the ED50 (Rattus norvegicus [6])?
**A.** inactive

**Q.** `CCCN1CCCC2c3c(O)cccc3CCC21` (stereo in doubt; 4) [listing 1 of 2 here] was tested. Which ED50 (Rattus norvegicus [17]) did it give?
**A.** 3.4 µmol/kg

**Q.** What about the ED50 (Rattus norvegicus [18]) of the same compound?
**A.** 3.4 µmol/kg

**Q.** What about the ED50 (Rattus norvegicus [19]) of the same compound?
**A.** 4.5 µmol/kg

**Q.** `CCCN1CCCC2c3c(O)cccc3CCC21` (stereo in doubt; 4) [listing 2 of 2 here] was tested. Which ED50 (Rattus norvegicus [16]) did it give?
**A.** inactive

**Q.** And the ED50 (Rattus norvegicus [4])?
**A.** inactive

**Q.** What about the ED50 (Rattus norvegicus [6]) of the same compound?
**A.** inactive
